ChEMBL document CHEMBL3526048, “In vitro metabolism of rivoglitazone, a novel peroxisome proliferator-activated receptor γ agonist, in rat, monkey, and human liver microsomes and freshly isolated hepatocytes” (Drug Metab Dispos, 2011)

Tests used:
Liver microsome = assay: Drug metabolism in human liver microsomes assessed as formation of 5-(4-((6-hydroxy-1-methyl-1H-benzo[d]imidazol-2-yl)methoxy)benzyl)thiazolidine-2,4-dione at 20 uM after 2 hrs by radio-HPLC/LC-MS/MS analysis in presence of NADPH-generating system and NADPH-generating system/SAM; format: ADME
Cytochrome P450 2C8 = molecular target: T1, Cytochrome P450 2C8 (Homo sapiens, UniProt P10632); assay: Activity of human CYP2C8 expressed in microsomes isolated from baculovirus infected insect cell assessed as enzyme-mediated 2-amino-3-((1-carboxy-2-(4-((6-methoxy-1-methyl-1H-benzo[d]imidazol-2-yl)methoxy)phenyl)ethyl)disulfanyl)propanoic acid formation at 20 uM after 2 hrs by radio-HPLC/LC-MS/MS analysis; format: ADME
T1 sequence (P10632 whole entry): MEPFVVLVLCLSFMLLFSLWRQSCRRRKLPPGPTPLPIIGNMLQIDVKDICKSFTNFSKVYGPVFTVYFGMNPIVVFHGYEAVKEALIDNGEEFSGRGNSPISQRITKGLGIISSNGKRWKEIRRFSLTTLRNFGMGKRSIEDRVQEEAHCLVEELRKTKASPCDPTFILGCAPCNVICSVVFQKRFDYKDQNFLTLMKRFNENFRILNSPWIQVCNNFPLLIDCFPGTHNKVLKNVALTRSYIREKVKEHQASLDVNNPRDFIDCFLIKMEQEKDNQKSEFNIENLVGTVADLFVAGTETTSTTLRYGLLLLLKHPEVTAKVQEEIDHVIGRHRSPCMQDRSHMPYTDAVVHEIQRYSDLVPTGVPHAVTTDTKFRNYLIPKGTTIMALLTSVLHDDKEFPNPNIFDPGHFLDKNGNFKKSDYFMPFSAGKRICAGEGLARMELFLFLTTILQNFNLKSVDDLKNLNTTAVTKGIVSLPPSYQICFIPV
Method in brief: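 Baculovirus/insect-cell microsomes expressing single human CYPs, 1 mg/ml protein, with 50 mM potassium phosphate (pH 7.4) or 100 mM Tris-HCl (pH 7.5). NADPH-generating system: 2 mM NADP⁺, 20 mM glucose 6-phosphate, 2 units/ml G6PDH, 10 mM MgCl₂. [¹⁴C]rivoglitazone at 20 μM, 2 h at 37°C with shaking. Control used insect-cell control supersomes. Stopped with acetonitrile; supernatant concentrated under nitrogen; metabolites analysed by radio-HPLC, LC-MS and LC-MS/MS.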

[1] = Drug metabolism in monkey hepatocytes assessed as formation of (2S,3S,4S,5R,6R)-3,4,5-trihydroxy-6-(5-(4-((6-methoxy-1-methyl-1H-benzo[d]imidazol-2-yl)methoxy)benzyl)-2,4-dioxothiazolidin-3-yl)tetrahydro-2H-pyran-2-carboxylic acid at 30 uM after 3 hrs by radio-HPLC/LC-MS/MS analysis in presence of UDPGA and UDPGA/SAM; details: cynomolgus monkey
[2] = molecular target: T2, UDP-glucuronosyltransferase 1A10 (Homo sapiens, UniProt Q9HAW8); assay: Activity of human UGT1A10 expressed in microsomes isolated from baculovirus infected insect cell assessed as enzyme-mediated (2S,3S,4S,5R,6R)-3,4,5-trihydroxy-6-(5-(4-((6-methoxy-1-methyl-1H-benzo[d]imidazol-2-yl)methoxy)benzyl)-2,4-dioxothiazolidin-3-yl)tetrahydro-2H-pyran-2-carboxylic acid formation at 20 uM after 4 hrs by radio-HPLC/LC-MS/MS analysis in presence of UDPGA; format: ADME
T2 sequence (Q9HAW8 whole entry): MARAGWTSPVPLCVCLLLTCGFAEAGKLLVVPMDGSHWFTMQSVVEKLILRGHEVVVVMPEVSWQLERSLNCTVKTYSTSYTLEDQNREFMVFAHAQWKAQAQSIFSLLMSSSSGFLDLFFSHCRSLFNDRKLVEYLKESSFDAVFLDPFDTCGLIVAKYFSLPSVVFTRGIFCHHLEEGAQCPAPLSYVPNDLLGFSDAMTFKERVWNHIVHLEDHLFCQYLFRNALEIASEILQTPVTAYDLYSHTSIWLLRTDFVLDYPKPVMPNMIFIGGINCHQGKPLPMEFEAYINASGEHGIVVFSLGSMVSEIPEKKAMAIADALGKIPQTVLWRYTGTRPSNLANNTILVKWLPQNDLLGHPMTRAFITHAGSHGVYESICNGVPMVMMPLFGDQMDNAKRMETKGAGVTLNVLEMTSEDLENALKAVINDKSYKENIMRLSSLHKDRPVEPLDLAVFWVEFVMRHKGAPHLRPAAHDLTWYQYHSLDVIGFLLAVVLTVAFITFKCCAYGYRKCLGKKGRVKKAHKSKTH
Method in brief: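 Alamethicin (50 μg/mg protein, 15 min on ice) pretreated expressed human UGT microsomes (1 mg/ml protein) from baculovirus-infected insect cells. Incubation with [¹⁴C]rivoglitazone (20 μM) in 100 mM Tris-HCl (pH 7.5) with 10 mM MgCl₂, started by 5 mM UDPGA, 4 h at 37°C with shaking. UGT insect-cell control supersomes were run alongside. Acetonitrile stop, concentrated supernatant analysed by radio-HPLC, LC-MS and LC-MS/MS.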

Cytochrome P450 2D6 = Cytochrome P450 2D6 (Homo sapiens, UniProt P10635); assay: (§1) Activity of human CYP2D6 expressed in microsomes isolated from baculovirus infected insect cell assessed as enzyme-mediated 3-(4-((6-methoxy-1-methyl-1H-benzo[d]imidazol-2-yl)methoxy)phenyl)-2-(methylthio)propanamide formation at 20 uM after 2 hrs by radio-HPLC/LC-MS/MS analysis in presence of NADPH-generating system/SAM; format: ADME
Cytochrome P450 3A4 = Cytochrome P450 3A4 (Homo sapiens, UniProt P08684); assay: Activity of human CYP3A4 expressed in microsomes isolated from baculovirus infected insect cell assessed as enzyme-mediated 3-(4-((6-methoxy-1-methyl-1H-benzo[d]imidazol-2-yl)methoxy)phenyl)-2-(methylsulfonyl)propanamide formation at 20 uM after 2 hrs by radio-HPLC/LC-MS/MS analysis in presence of NADPH-generating system/SAM; format: ADME
Cytochrome P450 3A5 = Cytochrome P450 3A5 (Homo sapiens, UniProt P20815); assay: as §1, with “CYP3A5” for “CYP2D6”; format: ADME
Method in brief: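 cDNA-expressed human CYP3A5 in baculovirus-insect-cell microsomes (1 mg/ml protein) was incubated with [¹⁴C]rivoglitazone (20 μM) in 50 mM potassium phosphate (pH 7.4) or 100 mM Tris-HCl (pH 7.5). NADPH-generating system: 2 mM NADP⁺, 20 mM glucose 6-phosphate, 2 units/ml G6PDH, 10 mM MgCl₂. Incubation ran 2 h at 37°C with shaking; insect-cell control supersomes served as control. Acetonitrile stop, supernatant concentrated, then radio-HPLC, LC-MS and LC-MS/MS.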

Cytochrome P450 2D6, sequence (P10635 whole entry): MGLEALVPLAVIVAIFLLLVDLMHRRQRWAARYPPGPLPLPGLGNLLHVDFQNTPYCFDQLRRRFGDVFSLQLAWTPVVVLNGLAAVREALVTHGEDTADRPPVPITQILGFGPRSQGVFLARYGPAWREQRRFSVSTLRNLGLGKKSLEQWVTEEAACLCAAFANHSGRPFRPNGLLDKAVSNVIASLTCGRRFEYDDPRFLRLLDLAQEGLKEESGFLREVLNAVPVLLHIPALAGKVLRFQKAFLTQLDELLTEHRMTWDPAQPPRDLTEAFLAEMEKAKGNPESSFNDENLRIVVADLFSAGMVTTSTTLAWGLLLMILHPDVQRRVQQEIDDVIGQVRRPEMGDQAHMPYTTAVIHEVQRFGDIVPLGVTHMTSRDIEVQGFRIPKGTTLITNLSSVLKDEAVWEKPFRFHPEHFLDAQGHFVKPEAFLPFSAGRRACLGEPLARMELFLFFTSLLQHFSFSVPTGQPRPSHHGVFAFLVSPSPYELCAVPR
Cytochrome P450 3A5, sequence (P20815 whole entry): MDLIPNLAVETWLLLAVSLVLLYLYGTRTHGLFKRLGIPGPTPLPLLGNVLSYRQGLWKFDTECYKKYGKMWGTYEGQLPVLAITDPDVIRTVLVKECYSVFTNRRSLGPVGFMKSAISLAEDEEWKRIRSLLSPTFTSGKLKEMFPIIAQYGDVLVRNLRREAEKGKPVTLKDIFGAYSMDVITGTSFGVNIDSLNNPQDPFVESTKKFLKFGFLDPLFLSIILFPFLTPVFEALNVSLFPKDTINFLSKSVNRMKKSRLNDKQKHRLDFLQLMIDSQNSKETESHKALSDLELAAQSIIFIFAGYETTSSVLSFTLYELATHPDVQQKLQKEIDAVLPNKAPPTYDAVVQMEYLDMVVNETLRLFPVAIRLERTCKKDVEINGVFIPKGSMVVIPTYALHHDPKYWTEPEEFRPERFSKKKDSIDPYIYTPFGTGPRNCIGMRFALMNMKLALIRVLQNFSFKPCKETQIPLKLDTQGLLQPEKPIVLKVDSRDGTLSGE
Cytochrome P450 3A4, sequence (P08684 whole entry): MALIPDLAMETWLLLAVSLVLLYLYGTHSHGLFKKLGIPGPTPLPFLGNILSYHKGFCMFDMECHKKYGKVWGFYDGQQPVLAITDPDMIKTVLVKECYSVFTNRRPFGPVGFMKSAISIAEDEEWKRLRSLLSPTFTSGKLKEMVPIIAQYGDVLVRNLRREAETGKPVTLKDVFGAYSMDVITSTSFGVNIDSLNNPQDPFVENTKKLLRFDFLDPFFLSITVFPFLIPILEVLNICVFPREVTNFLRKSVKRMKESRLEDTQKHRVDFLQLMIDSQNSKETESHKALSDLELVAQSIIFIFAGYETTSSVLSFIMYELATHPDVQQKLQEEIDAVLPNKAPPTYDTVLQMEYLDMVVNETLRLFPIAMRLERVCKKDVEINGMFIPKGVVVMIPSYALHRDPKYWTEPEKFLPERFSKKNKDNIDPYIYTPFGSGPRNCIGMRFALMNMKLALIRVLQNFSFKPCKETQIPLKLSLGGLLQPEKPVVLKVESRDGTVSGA

Drug metabolism (Liver microsome): metabolite_detected | Drug metabolism (Cytochrome P450 2C8): metabolite_not_detected | Drug metabolism [1]: metabolite_detected | Drug metabolism [2]: metabolite_not_detected | Drug metabolism (Cytochrome P450 2D6): metabolite_not_detected | Drug metabolism (Cytochrome P450 3A4): metabolite_not_detected | Drug metabolism (Cytochrome P450 3A5): metabolite_not_detected
SMILES: COc1ccc2nc(COc3ccc(C[14CH]4SC(=O)NC4=O)cc3)n(C)c2c1.Cl (racemic)
